Experimental data from ChEMBL document CHEMBL1268835, “Property based optimization of δ-lactam HDAC inhibitors for metabolic stability” (Bioorg Med Chem Lett, 2010).

Tests used:
[1] = Metabolic stability of the compound in ICR mouse liver microsome assessed as compound remaining at 1 uM; type: ADME; conditions: liver microsomes, read-out: Stability
In short: (§1)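 Test compounds were incubated at 37 °C with ICR mouse liver microsomes, with NADPH, without NADPH, and in buffer alone. Read-out is % parent remaining. The screen used 1 mg protein/ml for 30 min. A separate run used female ICR microsomes at 0.5 mg protein/mL for 60 min with 1 µM compound.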

[2] = Metabolic stability of the compound in ICR mouse liver microsome assessed as compound remaining at 1 uM in presence of NADPH; type: ADME; conditions: liver microsomes, read-out: Stability; in short: as §1
[3] = Metabolic stability of the compound in ICR mouse liver microsome assessed as compound remaining at 1 uM in presence of buffer; type: ADME; conditions: liver microsomes, read-out: Stability; in short: as §1
[4] = test system: PC-3; assay: Growth inhibition of human PC3 cells; type: functional, cell-based
[5] = test system: MDA-MB-231; assay: Growth inhibition of human MDA-MB-231 cells; type: functional, cell-based
[6] = test system: ACHN; assay: Growth inhibition of human ACHN cells; type: functional
[7] = test system: NUGC-3; assay: Growth inhibition of human NUGC3 cells; type: functional
[8] = test system: HCT-15; assay: Growth inhibition of human HCT15 cells; type: functional
[9] = test system: NCI-H23; assay: Growth inhibition of human NCI-H23 cells; type: functional
[10] = Half life in BALB/c mouse at 20 mg/kg, po; type: ADME, organism-based; set-up: dose 20 mg/kg, route oral; conditions: in vivo
In short: (§2)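 Balb/c mice were dosed intravenously or orally. Parameters come from noncompartmental analysis of mean plasma concentration–time profiles from three animals. Intravenous AUC was taken from 0 to infinity and oral AUC from 0 to 5 h. Oral bioavailability (F) is expressed as %.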

[11] = Oral bioavailability in BALB/c mouse at 20 mg/kg; type: ADME, organism-based; conditions: in vivo; in short: as §2
[12] = AUC (0 to 5 hrs) in BALB/c mouse at 20 mg/kg, po; type: ADME, organism-based; set-up: dose 20 mg/kg, route oral; conditions: plasma; in short: as §2
[13] = Tmax in BALB/c mouse at 20 mg/kg, po; type: ADME, organism-based; set-up: dose 20 mg/kg, route oral; conditions: in vivo; in short: as §2
[14] = Cmax in BALB/c mouse at 20 mg/kg, po; type: ADME, organism-based; set-up: dose 20 mg/kg, route oral; conditions: in vivo; in short: as §2
[15] = Clearance in BALB/c mouse at 5 mg/kg, iv; type: ADME, organism-based; set-up: dose 5 mg/kg, route intravenous; conditions: in vivo; in short: as §2
[16] = Half life in BALB/c mouse at 5 mg/kg, iv; type: ADME, organism-based; set-up: dose 5 mg/kg, route intravenous; conditions: in vivo; in short: as §2
[17] = AUC (0 to infinity) in BALB/c mouse at 5 mg/kg, iv; type: ADME, organism-based; set-up: time infinity, dose 5 mg/kg, route intravenous; conditions: plasma; in short: as §2
[18] = Apparent permeability across human Caco-2 cells; type: ADME, cell-based
[19] = (§3) Volume of distribution at steady state in BALB/c mouse at 5 mg/kg, iv; type: ADME, organism-based; set-up: dose 5 mg/kg, route intravenous; conditions: BALB/c, in vivo, read-out: Vdss; in short: as §2
[20] = test system: Mus musculus; assay: as §3; type: ADME, organism-based; set-up: dose 5 mg/kg, route intravenous; conditions: in vivo; in short: as §2
[21] = test system: Mus musculus; assay: Clearance in BALB/c mouse at 10 mg/kg, iv; conditions: in vivo
[22] = test system: Mus musculus; assay: Half life in BALB/c mouse at 10 mg/kg, iv; conditions: in vivo

Row | SMILES | remaining at 1 µM [1] [%] | remaining at 1 µM [2] [%] | GI50 [4] [nM] | GI50 [5] [nM] | GI50 [6] [nM] | GI50 [7] [nM] | GI50 [8] [nM] | GI50 [9] [nM] | also measured
1 | O=C(CCC1=CCCN(CCc2ccccc2F)C1=O)NO | 52.7 | 45.3 | 7070 | 3020 | 4470 | 3780 | 3600 | 6090 | remaining at 1 µM [3]: 104%
2 | CC(C)(C)c1ccc(CCN2CCC=C(CCC(=O)NO)C2=O)cc1 | – | – | 500 | 1130 | 2270 | 1100 | 520 | 990 | –
3 | O=C1CC2(CCCC2)CC(=O)N1CCCCN1CCN(c2ncccn2)CC1 [BUSPIRONE] | 96.6 | 0.3 | – | – | – | – | – | – | remaining at 1 µM [3]: 106%
4 | O=C(CCC1=CCCN(CCCCc2ccccc2)C1=O)NO | 8.5 | 8.7 | 3250 | 2030 | 1890 | 3190 | 5400 | 5990 | half-life [10]: 9 min; bioavailability [11]: 1%; AUC(0-t) at 4 h [12]: 64.4 ng·h/mL; Tmax [13]: 15 min; Cmax [14]: 197 ng/mL; clearance [15]: 49.8 mL/min/kg; half-life [16]: 77.4 min; AUC(0-inf) [17]: 1670 ng·h/mL; Papp [18]: 23.9 ×10⁻⁶ cm/s; remaining at 1 µM [3]: 97.3%; Vd [19]: 0.27 L/kg
5 | CNC(=C[N+](=O)[O-])NCCSCc1ccc(CN(C)C)o1 [RANITIDINE] | – | – | – | – | – | – | – | – | Papp [18]: 1.5 ×10⁻⁶ cm/s
6 | Cc1cccc(CCN2CCC=C(CCC(=O)NO)C2=O)c1 | – | – | > 10000 | 4040 | – | – | 4410 | – | –
7 | O=C(CCC1=CCCN(CCc2ccc(Cl)cc2)C1=O)NO | – | – | 1510 | 920 | 1280 | 1060 | 1660 | 2120 | –
8 | COc1cccc(CCN2CCC=C(CCC(=O)NO)C2=O)c1 | – | – | 4840 | 3030 | 7600 | 4260 | 3960 | 7060 | –
9 | O=C(CCC1=CCCN(CCCCc2ccc(Br)cc2)C1=O)NO | – | – | 4810 | 3540 | 2390 | 2010 | 3190 | 2730 | –
10 | O=C(CCC1=CCCN(CCCc2ccc3ccccc3c2Br)C1=O)NO | – | – | 300 | 560 | 460 | 790 | 530 | 490 | –
11 | CC(C)(C)c1ccc(CN2CCC=C(CCC(=O)NO)C2=O)cc1 | – | – | 5190 | 2840 | 3000 | – | 2940 | – | –
12 | N#Cc1cccc(CN2CCC=C(CCC(=O)NO)C2=O)c1 | – | – | 8480 | 4180 | – | – | > 10000 | – | –
13 | O=C(CCC1=CCCN(CCc2cccc(Br)c2)C1=O)NO | – | – | 810 | 870 | 300 | 820 | 1250 | 1830 | –
14 | O=C(CCC1=CCCN(CCCCc2ccc(F)cc2)C1=O)NO | – | – | > 10000 | > 10000 | 9530 | 9020 | > 10000 | > 10000 | –
15 | N#Cc1ccc(CN2CCC=C(CCC(=O)NO)C2=O)cc1 | – | – | > 10000 | 8170 | – | – | > 10000 | – | –
16 | Cc1ccc(CCCCN2CCC=C(CCC(=O)NO)C2=O)cc1 | 5.7 | 4 | 2530 | 3050 | 2490 | 2130 | 2940 | 2790 | remaining at 1 µM [3]: 99.3%
17 | O=C(CCC1=CCCN(Cc2ccc(Br)cc2F)C1=O)NO | 55 | 31.7 | 5810 | 3120 | – | – | 5370 | – | bioavailability [11]: 14.1%; AUC(0-t) at 4 h [12]: 732 ng·h/mL; Tmax [13]: 15 min; Cmax [14]: 1390 ng/mL; AUC(0-inf) [17]: 2590 ng·h/mL; remaining at 1 µM [3]: 102%; Vdss [20]: 0.8 L/kg; CL [21]: 65 mL/min/kg; t1/2 [22]: 372 min
18 | O=C(CCC1=CCCN(CCc2ccc3ccccc3c2)C1=O)NO | – | – | 390 | 270 | 380 | 360 | 310 | 430 | –
19 | O=C(CCC1=CCCN(CCc2ccc(Br)cc2)C1=O)NO | 56.6 | 29.6 | 3410 | 1870 | – | – | 870 | – | remaining at 1 µM [3]: 104%
20 | O=C(CCC1=CCCN(CCc2ccc([N+](=O)[O-])cc2)C1=O)NO | – | – | > 10000 | > 10000 | > 10000 | > 10000 | > 10000 | > 10000 | –
21 | Cc1ccc(CCN2CCC=C(CCC(=O)NO)C2=O)cc1 | – | – | 6340 | 2840 | 4550 | 3570 | 4000 | 5560 | –
22 | O=C(CCC1=CCCN(CCc2cccc(C(F)(F)F)c2)C1=O)NO | – | – | 2470 | 1900 | 2640 | 1700 | 2350 | 3970 | –
23 | CN(C)CCCN1c2ccccc2Sc2ccc(Cl)cc21 [CHLORPROMAZINE] | 86.8 | 1.2 | – | – | – | – | – | – | –
24 | O=C(CCC1=CCCN(Cc2cccc(Cl)c2)C1=O)NO | 40.3 | 31.3 | 4650 | 3580 | 4480 | 3920 | 6220 | 2960 | remaining at 1 µM [3]: 103%
25 | O=C(CCC1=CCCN(CCc2ccccc2Cl)C1=O)NO | – | – | 7250 | 3910 | 8710 | 5930 | 4210 | 6500 | –
26 | COCCc1ccc(OCC(O)CNC(C)C)cc1 (stereo unspecified) [METOPROLOL] | – | – | – | – | – | – | – | – | Papp [18]: 29.6 ×10⁻⁶ cm/s
27 | O=C(CCC1=CCCN(CCCCc2ccc(Cl)cc2)C1=O)NO | – | – | 4150 | 2560 | 2460 | 1790 | 3300 | 2880 | –
28 | CC(C)(C)c1ccc(CCCN2CCC=C(CCC(=O)NO)C2=O)cc1 | 8 | 3.3 | 1130 | > 10000 | 1720 | 2810 | 1660 | 2000 | remaining at 1 µM [3]: 103%
29 | O=C(CCC1=CCCN(CCc2ccc(C(F)(F)F)cc2)C1=O)NO | – | – | 4820 | 1810 | – | – | 1700 | – | –
